Experiments:
Assay type in all cases: functional
Rattus norvegicus [1] = species on record: Rattus norvegicus; assay: (§1) Esterase susceptibility was determined from the initial rate of aldehyde release upon incubation of the prodrug with homogenized rat small intestinal mucosa relative to compound 9
Rattus norvegicus [2] = assay: Compound was tested for inhibition of cholesterol biosynthesis in rats by intravenous (iv) dosing.
Method in brief: (§2)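 Fasted rats, dosed orally or intravenously as the line states; the read-out is inhibition of cholesterol biosynthesis from acetate.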

Rattus norvegicus [3] = assay: Compound was tested for inhibition of cholesterol biosynthesis in rats by oral dosing (po).; method in brief: as §2
Rattus norvegicus [4] = assay: Compound was tested for inhibition of cholesterol biosynthesis in rats by oral dose of 28 uM/Kg; conditions: at 28 µmol/kg
Rattus norvegicus [5] = assay: Compound was tested for inhibition of cholesterol biosynthesis in rats by intravenous (iv) dose of 22 uM/Kg; method in brief: as §2
Rattus norvegicus [6] = assay: Compound was tested for inhibition of cholesterol biosynthesis in rats by intravenous (iv) dose of 4 uM/Kg; method in brief: as §2
Rattus norvegicus [7] = species on record: Rattus norvegicus; assay: as §1; remark: listed apart in the source
Method in brief: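 A rat intestinal mucosal esterase preparation was incubated with 200 μM prodrug in 20 mM Tris, pH 7.0, at 37 °C. Timed aliquots were quenched with 0.5 M sodium acetate, pH 3.8. Released aldehyde was measured colorimetrically with methylbenzothiazolinehydrazone/ferric chloride (A625) against an aldehyde standard curve. Initial rate is given as pmol aldehyde/min per esterase unit, normalised to a reference prodrug.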

SMILES: CC(C)=CCC/C(C)=C/CC/C(C)=C/CCCC(P(=O)(OCOC(=O)c1ccccc1)OCOC(=O)c1ccccc1)S(=O)(=O)[O-].[K+] (centres undefined)
- Relative esterase susceptibility (Rattus norvegicus [1]): 1.5
- ED50 (Rattus norvegicus [2]): 1.5 µmol/kg
- ED50 (Rattus norvegicus [3]): 15 µmol/kg

SMILES: CC(C)=CCC/C(C)=C/CC/C(C)=C/CCCC(P(=O)(OC(C)OC(=O)c1ccccc1)OC(C)OC(=O)c1ccccc1)S(=O)(=O)[O-].[K+] (centres undefined)
- Relative esterase susceptibility (Rattus norvegicus [1]): 0.21
- Inhibition (Rattus norvegicus [4]): -33%

SMILES: CCC(=O)OC(C)OP(=O)(OC(C)OC(=O)CC)C(CCC/C=C(\C)CC/C=C(\C)CCC=C(C)C)S(=O)(=O)[O-].[K+] (centres undefined)
- Relative esterase susceptibility (Rattus norvegicus [1]): 1.7
- ED50 (Rattus norvegicus [2]): 7 µmol/kg
- ED50 (Rattus norvegicus [3]): 11.6 µmol/kg

SMILES: CC(C)=CCC/C(C)=C/CC/C(C)=C/CCCC(P(=O)(OCOC(=O)C(C)(C)C)OCOC(=O)C(C)(C)C)S(=O)(=O)[O-].[K+] (centres undefined)
- Relative esterase susceptibility (Rattus norvegicus [1]): 1
- Inhibition (Rattus norvegicus [5]): -40%
- ED50 (Rattus norvegicus [3]): 3.9 µmol/kg

SMILES: CCC(=O)OC(CC)OP(=O)(OC(CC)OC(=O)CC)C(CCCc1cccc(Oc2ccccc2)c1)S(=O)(=O)O (centres undefined)
- ED50 (Rattus norvegicus [3]): 10.9 µmol/kg

SMILES: CC(C)=CCC/C(C)=C/CC/C(C)=C/CCCC(P(=O)(OCOC(=O)CC1CCCCC1)OCOC(=O)CC1CCCCC1)S(=O)(=O)[O-].[K+] (centres undefined)
- Relative esterase susceptibility (Rattus norvegicus [1]): 0.49
- Inhibition (Rattus norvegicus [6]): -35%
- ED50 (Rattus norvegicus [3]): 4.1 µmol/kg

SMILES: O=P(O)(O)C(CCCc1cccc(Oc2ccccc2)c1)S(=O)(=O)O (centres undefined)
- ED50 (Rattus norvegicus [2]): 0.2 µmol/kg
- ED50 (Rattus norvegicus [3]): 19.5 µmol/kg

SMILES: CCC(=O)OC(OP(=O)(OC(OC(=O)CC)C(C)C)C(CCC/C=C(\C)CC/C=C(\C)CCC=C(C)C)S(=O)(=O)[O-])C(C)C.[K+] (centres undefined)
- Relative esterase susceptibility (Rattus norvegicus [1]): 1.1
- Inhibition (Rattus norvegicus [4]): -43%

SMILES: CC(OC(=O)C(C)(C)C)OP(=O)(OC(C)OC(=O)C(C)(C)C)C(CCCc1cccc(Oc2ccccc2)c1)S(=O)(=O)[O-].[K+] (centres undefined)
- Relative esterase susceptibility (Rattus norvegicus [1]): 0.45
- ED50 (Rattus norvegicus [3]): 12.8 µmol/kg

SMILES: CCCCCCC(=O)OCOP(=O)(OCOC(=O)CCCCCC)C(CCC/C=C(\C)CC/C=C(\C)CCC=C(C)C)S(=O)(=O)[O-].[K+] (centres undefined)
- Relative esterase susceptibility (Rattus norvegicus [1]): 6.5
- ED50 (Rattus norvegicus [2]): 0.18 µmol/kg
- ED50 (Rattus norvegicus [3]): 14 µmol/kg

SMILES: CCC(=O)OC(C)OP(=O)(OC(C)OC(=O)CC)C(CCCc1cccc(Oc2ccccc2)c1)S(=O)(=O)[O-].[K+] (centres undefined)
- Relative esterase susceptibility (Rattus norvegicus [1]): 17
- ED50 (Rattus norvegicus [3]): 12.6 µmol/kg

SMILES: CC(OC(=O)C(C)C)OP(=O)(OC(C)OC(=O)C(C)C)C(CCCc1cccc(Oc2ccccc2)c1)S(=O)(=O)O (centres undefined)
- ED50 (Rattus norvegicus [3]): 10.1 µmol/kg

SMILES: CCC(=O)OC(OP(=O)(OC(OC(=O)CC)C(C)C)C(CCCc1cccc(Oc2ccccc2)c1)S(=O)(=O)O)C(C)C (centres undefined)
- ED50 (Rattus norvegicus [3]): 7.9 µmol/kg

SMILES: CC(C)C(=O)OC(OP(=O)(OC(OC(=O)C(C)C)C(C)C)C(CCCc1cccc(Oc2ccccc2)c1)S(=O)(=O)[O-])C(C)C.[K+] (centres undefined)
- Inhibition (Rattus norvegicus [4]): -45%

SMILES: CC(C)=CCC/C(C)=C/CC/C(C)=C/CCCC(P(=O)(O)O)S(=O)(=O)O (centres undefined)
- ED50 (Rattus norvegicus [2]): 0.25 µmol/kg
- ED50 (Rattus norvegicus [3]): 16.5 µmol/kg

SMILES: CC(C)(C)C(=O)OCOP(=O)(OCOC(=O)C(C)(C)C)C(CCCc1cccc(Oc2ccccc2)c1)S(=O)(=O)[O-].[K+] (centres undefined)
- Relative esterase susceptibility (Rattus norvegicus [1]): 15
- ED50 (Rattus norvegicus [2]): 1.7 µmol/kg
- ED50 (Rattus norvegicus [3]): 3.5 µmol/kg

SMILES: CC(C)=CCC/C(C)=C/CC/C(C)=C/CCCC(P(=O)(OCOC(=O)C(C)C)OCOC(=O)C(C)C)S(=O)(=O)[O-].[K+] (centres undefined)
- ED50 (Rattus norvegicus [2]): 1.7 µmol/kg
- ED50 (Rattus norvegicus [3]): 18.8 µmol/kg
- Relative esterase susceptibility (Rattus norvegicus [7]): 8.1

SMILES: CC(C)=CCC/C(C)=C/CC/C(C)=C/CCCC(P(=O)(OC(C)OC(=O)C(C)(C)C)OC(C)OC(=O)C(C)(C)C)S(=O)(=O)[O-].[K+] (centres undefined)
- Relative esterase susceptibility (Rattus norvegicus [1]): 0.2
- Inhibition (Rattus norvegicus [4]): -35%

Reference: ChEMBL document CHEMBL1129471, “Orally active squalene synthase inhibitors: bis((acyloxy)alkyl) prodrugs of the alpha-phosphonosulfonic acid moiety” (J Med Chem, 1996)
